In brackets after ≈: the same amount, converted by molar mass. Activity calls are given as the source filed them. No cut-off for these calls is given here. Where a SMILES comes first, the peptide text is derived from it.
Legend:
[1] = tested on: Salmonella enterica subsp. enterica; experiment: Antibacterial activity against wild type Salmonella enterica serovar Typhimurium ATCC 14028 after 16 hrs by modified twofold broth microdilution method; format: functional, Salmonella enterica subsp. enterica serovar Typhimurium; conditions: ATCC 14028, 16 h
Outline: (§1)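 Broth microdilution MBC assay: 5 × 10^5 bacteria/ml in LB with a linear gradient of peptide concentrations. Peptide dilutions were made fresh in 0.2% BSA, 0.01% acetic acid and added after the inoculum. Plates were incubated at 37°C for 16 h, then spotted onto LB agar. MBC was the lowest concentration with no growth, averaged over at least three trials.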

[2] = tested on: Salmonella enterica subsp. enterica; experiment: Antibacterial activity against bacterial sensory kinase PhoQ deficient Salmonella enterica serovar Typhimurium CS009 after 16 hrs by modified twofold broth microdilution method; format: functional, Salmonella enterica subsp. enterica serovar Typhimurium; conditions: CS009, 16 h; outline: as §1
[3] = tested on: Salmonella enterica subsp. enterica; experiment: Antibacterial activity against bacterial sensory kinase PhoQ deficient Salmonella enterica serovar Typhimurium expressing PhoPQ operon after 16 hrs by modified twofold broth microdilution method; format: functional, Salmonella enterica subsp. enterica serovar Typhimurium; outline: as §1
[4] = tested on: Salmonella enterica subsp. enterica; experiment: Antibacterial activity against bacterial sensory kinase PhoP deficient Salmonella enterica serovar Typhimurium CS053 after 16 hrs by modified twofold broth microdilution method; format: functional, Salmonella enterica subsp. enterica serovar Typhimurium; conditions: CS053, 16 h; outline: as §1
[5] = tested on: Salmonella enterica subsp. enterica; experiment: Antibacterial activity against bacterial sensory kinase PhoQ deficient Salmonella enterica serovar Typhimurium CS009 assessed as direct antimicrobial activity after 16 hrs by modified twofold broth microdilution method; format: functional, Salmonella enterica subsp. enterica serovar Typhimurium; outline: as §1
[6] = tested on: Salmonella enterica subsp. enterica; experiment: Antibacterial activity against bacterial sensory kinase PhoQ deficient Salmonella enterica serovar Typhimurium CS009 assessed as PhoQ-activating potential after 16 hrs by modified twofold broth microdilution method relative to wild type Salmonella enterica serovar Typhimurium ATCC 14028; format: functional, Salmonella enterica subsp. enterica serovar Typhimurium
Outline: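 PAP was calculated as MBC against wild-type ATCC 14028 minus MBC against PhoQ mutant CS009. Both MBCs came from the broth microdilution assay: 5 × 10^5 bacteria/ml in LB, 37°C for 16 h, spotting onto LB agar, no-growth endpoint, averaged over at least three trials.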

[7] = target: T1, Virulence sensor histidine kinase PhoQ (Salmonella typhimurium (strain LT2 / SGSC1412 / ATCC 700720)) (UniProt P0DM80); experiment: Activation of PhoQ in Salmonella enterica serovar Typhimurium CS102 expressing PhoN fusion protein assessed as initiation of acid phosphatase reporter enzyme expression at 1 ug/ml in presence of 1 mM magnesium; conditions: Salmonella enterica subsp. enterica serovar Typhimurium
T1 sequence (whole entry): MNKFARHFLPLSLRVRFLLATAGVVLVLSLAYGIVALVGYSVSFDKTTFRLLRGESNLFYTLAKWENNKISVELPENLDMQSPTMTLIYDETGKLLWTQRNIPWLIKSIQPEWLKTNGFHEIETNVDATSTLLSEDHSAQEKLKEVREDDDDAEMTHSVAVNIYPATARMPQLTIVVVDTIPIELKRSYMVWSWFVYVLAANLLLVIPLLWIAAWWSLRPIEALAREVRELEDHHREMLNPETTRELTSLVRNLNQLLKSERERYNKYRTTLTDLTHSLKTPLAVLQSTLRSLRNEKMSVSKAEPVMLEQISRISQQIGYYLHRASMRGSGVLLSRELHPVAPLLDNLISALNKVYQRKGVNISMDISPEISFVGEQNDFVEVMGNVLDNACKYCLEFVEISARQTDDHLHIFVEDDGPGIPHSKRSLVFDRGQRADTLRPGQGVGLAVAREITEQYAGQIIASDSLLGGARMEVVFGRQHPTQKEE
Outline: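 PhoPQ reporter strain CS102 (PhoQ-regulated acid phosphatase PhoN fusion) incubated in LB with peptide at 1 μg/ml plus 1 mM magnesium; acid phosphatase activity measured. Reference conditions were 50 μM MgCl2 (activating) and 5 mM MgCl2 (repressive). Mean of three replicate experiments.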

[8] = tested on: Salmonella enterica subsp. enterica; experiment: (§2) Antibacterial activity against wild type Salmonella enterica serovar Typhimurium ATCC 14028 preincubated till 4 hrs at dosing schedule of 1 ug/ml at time zero, 1 ug/ml at 1st hr, 2 ug/ml at 2nd hr and final 4 ug/ml at 3rd hr assessed as increase in minimum bactericidal concentration measured after 16 hrs by modified twofold broth microdilution method in presence of 1 mM Mg2+ relative to naive unadapted bacteria; format: functional, Salmonella enterica subsp. enterica serovar Typhimurium
[9] = tested on: Salmonella enterica subsp. enterica; experiment: Antibacterial activity against wild type Salmonella enterica serovar Typhimurium ATCC 14028 assessed as direct antimicrobial activity after 16 hrs by modified twofold broth microdilution method; format: functional, organism-based
[10] = tested on: Salmonella enterica subsp. enterica; experiment: Antibacterial activity against bacterial sensory kinase PhoP deficient Salmonella enterica serovar Typhimurium CS053 assessed as direct antimicrobial activity after 16 hrs by modified twofold broth microdilution method; format: functional, organism-based; outline: as §1
[11] = tested on: Salmonella enterica subsp. enterica; experiment: as §2, with “hr” for “hr assessed as increase in minimum bactericidal concentration”, “Mg2+” for “Mg2+ relative to naive unadapted bacteria”; format: functional, organism-based
[12] = tested on: Salmonella enterica subsp. enterica; experiment: Antibacterial activity against bacterial sensory kinase PhoQ deficient Salmonella enterica serovar Typhimurium CS009 by modified twofold broth microdilution method; format: functional, Salmonella enterica subsp. enterica serovar Typhimurium
[13] = tested on: Salmonella enterica subsp. enterica; experiment: Antibacterial activity against wild type Salmonella enterica serovar Typhimurium ATCC 14028 by modified twofold broth microdilution method; format: functional, Salmonella enterica subsp. enterica serovar Typhimurium

Compound | MBC [1] [mg/L] | MBC [2] [mg/L] | MBC [3] [mg/L] | MBC [4] [mg/L] | Activity [5] [µg/mL] | Activity [6] [µg/mL] | Activity [7] | fold change (FC) [8] | Activity [9] | Activity [10] | Activity [11] | MIC [12] [mg/L] | MIC [13] [mg/L]
CC(C)C[C@H](NC(=O)[C@H](CCCCN)NC(=O)[C@H](CCC(N)=O)NC(=O)[C@H](CC(N)=O)NC(=O)[C@H](CC(C)C)NC(=O)[C@H](CC(=O)O)NC(=O)[C@H](CCC(=O)O)NC(=O)[C@@H]1CCCN1C(=O)[C@@H](NC(=O)[C@H](C)NC(=O)CN)[C@@H](C)O)C(=O)N[C@@H](CO)C(N)=O (H-GATPEDLNQKLS-NH2) | > 500 | > 500 | > 500 | > 500 | – | – | – | – | – | – | – | – | –
CC[C@H](C)[C@H](NC(=O)[C@H](CCCCN)NC(=O)[C@@H](NC(=O)[C@@H](NC(=O)[C@H](CCCNC(=N)N)NC(=O)[C@H](C)NC(=O)[C@H](CC(C)C)NC(=O)[C@@H](N)CCCNC(=N)N)[C@@H](C)CC)C(C)C)C(=O)N[C@@H](CCCNC(=N)N)C(=O)N[C@H](C(=O)N[C@@H](C)C(=O)N[C@@H](CCCNC(=N)N)C(N)=O)C(C)C (H-RLARIVKIRVAR-NH2) | 68.8 (≈ 47.5 µM) | 13.1 (≈ 9.04 µM) | 69 (≈ 47.6 µM) | 13.3 (≈ 9.17 µM) | 13.1 | 55.7 | Active | <=10 | – | – | – | – | –
CC[C@H](C)[C@H](NC(=O)[C@H](CCCNC(=N)N)NC(=O)[C@H](C)NC(=O)[C@H](CC(C)C)NC(=O)[C@@H](N)CCCNC(=N)N)C(=O)N[C@H](C(=O)N1CCC[C@H]1C(=O)N[C@H](C(=O)N[C@@H](CCCNC(=N)N)C(=O)N[C@H](C(=O)N[C@@H](C)C(=O)N[C@@H](CCCNC(=N)N)C(N)=O)C(C)C)[C@@H](C)CC)C(C)C (H-RLARIVPIRVAR-NH2) | > 500 | 46.7 (≈ 32.9 µM) | > 500 | 45.4 (≈ 32 µM) | 46.7 | – | Active | – | inactive | inactive | – | – | –
CC[C@H](C)[C@H](NC(=O)[C@H](CCCNC(=N)N)NC(=O)[C@H](C)NC(=O)[C@H](CC(C)C)NC(=O)[C@@H](N)CCCNC(=N)N)C(=O)N[C@H](C(=O)N[C@H](C(=O)N[C@H](C(=O)N[C@@H](CCCNC(=N)N)C(=O)N[C@H](C(=O)N[C@@H](C)C(=O)NCC(N)=O)C(C)C)[C@@H](C)CC)C(C)C)C(C)C (H-RLARIVVIRVAG-NH2) | 31.4 (≈ 23.8 µM) | 8.6 (≈ 6.51 µM) | 34 (≈ 25.7 µM) | 10.1 (≈ 7.64 µM) | 8.6 | 22.8 | Active | – | – | – | – | – | –
CC[C@H](C)[C@H](NC(=O)[C@H](CCCNC(=N)N)NC(=O)[C@H](C)NC(=O)[C@H](CC(C)C)NC(=O)[C@@H](N)CCCNC(=N)N)C(=O)N[C@H](C(=O)N[C@H](C(=O)N[C@H](C(=O)N[C@@H](CCCNC(=N)N)C(=O)N[C@H](C(=O)N[C@@H](C)C(=O)N[C@@H](CCCNC(=N)N)C(N)=O)C(C)C)[C@@H](C)CC)C(C)C)C(C)C (H-RLARIVVIRVAR-NH2) | 32.8 (≈ 23.1 µM) | 6.2 (≈ 4.36 µM) | 42.5 (≈ 29.9 µM) | 6.5 (≈ 4.57 µM) | 6.2 | – | Active | – | – | – | – | – | –
CC[C@H](C)[C@H](NC(=O)[C@H](CCCNC(=N)N)NC(=O)[C@H](CCCNC(=N)N)NC(=O)[C@H](CC(C)C)NC(=O)[C@@H](N)CCCNC(=N)N)C(=O)N[C@H](C(=O)N[C@H](C(=O)N[C@H](C(=O)N[C@@H](CCCNC(=N)N)C(=O)N[C@H](C(=O)N[C@@H](C)C(=O)N[C@@H](CCCNC(=N)N)C(N)=O)C(C)C)[C@@H](C)CC)C(C)C)C(C)C (H-RLRRIVVIRVAR-NH2) | 11.5 (≈ 7.64 µM) | 4.2 (≈ 2.79 µM) | 30 (≈ 19.9 µM) | 3.8 (≈ 2.52 µM) | 4.2 | 7.3 | inactive | – | – | – | Active | – | –
CC[C@H](C)[C@H](NC(=O)[C@H](CCCNC(=N)N)NC(=O)[C@H](Cc1c[nH]c2ccccc12)NC(=O)[C@H](CCCNC(=N)N)NC(=O)[C@@H](N)CCCNC(=N)N)C(=O)N[C@H](C(=O)N[C@H](C(=O)N[C@H](C(=O)N[C@@H](CCCNC(=N)N)C(=O)N[C@H](C(=O)N[C@@H](CCCNC(=N)N)C(=O)N[C@@H](CCCNC(=N)N)C(N)=O)C(C)C)[C@@H](C)CC)C(C)C)C(C)C (H-RRWRIVVIRVRR-NH2) | 10 (≈ 6.01 µM) | 5.7 (≈ 3.43 µM) | 19 (≈ 11.4 µM) | 6.4 (≈ 3.85 µM) | 5.7 | 34.3 | inactive | – | – | – | – | – | –
CC1(C)S[C@@H]2[C@H](NC(=O)[C@H](N)c3ccccc3)C(=O)N2[C@H]1C(=O)O [AMPICILLIN] | – | – | – | – | – | – | – | – | – | – | – | 8 (≈ 22.9 µM) | 10 (≈ 28.6 µM)
CC1(C)S[C@@H]2[C@H](NC(=O)C(C(=O)O)c3ccccc3)C(=O)N2[C@H]1C(=O)O (stereo not given in full) [CARBENICILLIN] | – | – | – | – | – | – | – | – | – | – | – | 8 (≈ 21.1 µM) | 10 (≈ 26.4 µM)
CCn1cc(C(=O)O)c(=O)c2ccc(C)nc21 [NALIDIXIC ACID] | – | – | – | – | – | – | – | – | – | – | – | 3 (≈ 12.9 µM) | 3 (≈ 12.9 µM)
CN(C)[C@@H]1C(O)=C(C(N)=O)C(=O)[C@@]2(O)C(O)=C3C(=O)c4c(O)cccc4[C@@](C)(O)[C@H]3C[C@@H]12 [TETRACYCLINE] | – | – | – | – | – | – | – | – | – | – | – | 3 (≈ 6.75 µM) | 3 (≈ 6.75 µM)
COc1cc(Cc2cnc(N)nc2N)cc(OC)c1OC [TRIMETHOPRIM] | – | – | – | – | – | – | – | – | – | – | – | 1 (≈ 3.44 µM) | 1 (≈ 3.44 µM)
GENTAMICIN | – | – | – | – | – | – | – | – | – | – | – | 16 | 16

Source: ChEMBL document CHEMBL1151446, “The PhoQ-activating potential of antimicrobial peptides contributes to antimicrobial efficacy and is predictive of the induction of bacterial resistance” (2007)
